Here are results for 79 compounds from PubChem BioAssay AID2152 (The Scripps Research Institute Molecular Screening Center, 2009).

About 25 (1%) of roughly 2,300 compounds were called active.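 The calls were made as follows: active = mean inhibition over three replicate wells above the hit threshold derived in the earlier primary screen (cut at about 45% in these data); inactive = the rest.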 Only a selection was taken, and actives are over-represented in it overall.

The experiment deals with Hepatitis C virus core protein (core106 dimerization). Description: inhibitors of HCV core protein dimerization, confirmation, biochemical, TR-FRET, triplicate (AID 2152).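 Also: 0% = DMSO wells and 100% = unlabelled core106 competitor control.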 The note with it: TR-FRET GST-/Flag-core106 dimerization, HTRF; at 5 µM; stronger effect = higher value. In short, it runs like this:
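Test system – GST- and Flag-tagged HCV core106 peptides, dimerization via antibody TR-FRET · Amount – 17 nM Flag- plus 13.5 nM GST-core106 · Schedule – 4 h incubation, 22.5 °C · Compound dosing – one 5 µM dose, 0.5% DMSO · Detection – TR-FRET, 340 nm excitation, 671/617 nm emission · Reagent – Eu(K)-anti-GST plus XL665-anti-FLAG antibodies · Read-out basis – percent inhibition from emission ratio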
As for `COc1ccccc1NC(=O)c1ccc(SCC(=O)NCc2ccccc2Cl)c([N+](=O)[O-])c1`, the inhibition is -1.75% (inactive).

For the compound `COC/C=C/C1=CC2=CC(=O)C(C)(OC(=O)c3cnc4ccccc4n3)C(=O)C2=CN1Cc1ccc(OC)cc1` (centres undefined), the inhibition was 2.72% (inactive).

As for `C=CCOc1ccc(-c2nc3c(c(=O)[nH]c(=O)n3Cc3ccccc3)n2CCCOC)cc1`, the inhibition is 3% (inactive).

Consider `COC(=O)/C=c1/s/c(=C(\C#N)C(=O)NCc2ccco2)n(-c2ccc(C)cc2)c1=O`, for which the inhibition is -4.05% (inactive).

Regarding `Cc1ccc(-c2cc(C(F)F)n3ncc(C(=O)Nc4c(C)nn(Cc5ccccc5Cl)c4C)c3n2)cc1`, the inhibition is 0.26% (inactive).

Regarding `O=C(/C=C\c1ccc2c(c1)OCO2)Nc1c2c(nn1-c1ccc(Cl)cc1)CSC2`, the inhibition is -1.47% (inactive).

As for `Cc1ccc(C2CC(=O)N3CN(c4ccc(Br)cc4)CSC3=C2C#N)o1` (centres undefined), the inhibition was -1.74% (inactive).

Turning to `COc1ccc(C2C(C#N)=C(N)SC(N)=C2C#N)cc1OC`, the inhibition was 2.28% (inactive).

As to `COc1cccc(-n2c(SCC(=O)Nc3cc(C)on3)nc3c([nH]c4ccccc43)c2=O)c1`, the inhibition is -2.22% (inactive).

Take `Cc1ccc(Cn2c(C(C)Nc3nc(-c4ccc(Cl)c([N+](=O)[O-])c4)cs3)nc3cc(C(F)(F)F)ccc32)cc1` (centres undefined): the inhibition is 5.29% (inactive).

With `Cc1cccc(N(C)S(=O)(=O)c2ccc3c(c2)C(C)(C)C(=O)N3C)c1`, the inhibition is 4.84% (inactive).

`O=C(OCC(=O)N1CCN(C(=O)c2ccco2)CC1)c1cc(-c2ccco2)nc2ccccc12`: the inhibition is 30.6% (inactive).

With `Cc1ccc2c(c1C)NC(C(=O)O)C1CC=CC21` (centres undefined), the inhibition is 17.4% (inactive).

As for `Cc1ccc(OCC(=O)c2cc(C)c(C)cc2C)c([N+](=O)[O-])n1`, the inhibition is -9.54% (inactive).

On to `COc1ccc(C2CC(c3ccccc3)=NN2c2ccc(/C=N/NC(=O)c3ccncc3)cc2)cc1` (centres undefined), for which the inhibition is -1.14% (inactive).

`Cc1cc(-c2csc(NC(=O)c3cc4ccccc4o3)n2)c(C)n1C`: the inhibition was 22.5% (inactive).

With `CC[C@@H](C)CN1C(=O)N[C@@H](c2ccccc2)C(C(C)=O)=C1C`, the inhibition is 5.08% (inactive).

Turning to `COc1ccc(-c2cc(C(=O)Nc3sc4c(c3C#N)CCCC4)c3ccccc3n2)cc1OC`, the inhibition is -1.02% (inactive).

In the case of `O=C(COC(=O)/C=C/c1ccc(Br)o1)Nc1ccc2[nH]c(=O)[nH]c2c1`, the inhibition was 24.5% (inactive).

For `CN(C)c1ccc(/C=C/C=C2/SC(=S)N(c3ccccc3)C2=O)cc1`, the inhibition is -12.6% (inactive).

On to `O=C(Cn1c(=O)c2c(ncn2C2CCCC2)n(Cc2ccccc2)c1=O)N1CCc2ccccc21`, for which the inhibition was 5.72% (inactive).

With `O=c1[nH]c(C(Cl)Cl)nc2sc3c(c12)CCN(Cc1ccccc1)C3`, the inhibition was 14.3% (inactive).

For the compound `CN1CCc2c(sc3c2c(=O)n(-c2ccccc2)c2nnc(SCc4ccccc4)n32)C1`, the inhibition was 3.83% (inactive).

For `O=C(COc1ccccc1)Nc1ccc(-c2nnc(-c3ccco3)o2)cc1`, the inhibition was 21.3% (inactive).

In the case of `O=C(c1cc(-c2ccccn2)nc2ccc(Br)cc12)N1CCN(S(=O)(=O)c2ccccc2)CC1`, the inhibition was 17% (inactive).

For `Cc1ccc(NC(=O)CN2C(=O)N/C(=C/c3ccco3)C2=O)cc1`, the inhibition is -4.53% (inactive).

Regarding `N#Cc1c(-c2ccco2)cc(-c2ccccn2)nc1N`, the inhibition was 3.09% (inactive).

Consider `O=c1c2ccccc2nc2sc3ccccc3n12`, for which the inhibition was -1% (inactive).

In the case of `Cc1ccc(-c2csc(C3=C(O)CN(NC(=O)c4ccc([N+](=O)[O-])cc4)C3=N)n2)cc1`, the inhibition is 6.2% (inactive).

For `Cc1cccc(N2CSC3=C(C#N)C(c4ccc(C)o4)CC(=O)N3C2)c1` (centres undefined), the inhibition was 50.5% (active).

Take `O=C(COC(=O)c1ccccc1Oc1ccccc1)NCc1ccco1`: the inhibition is -1.91% (inactive).

With `CCOC(=O)c1cccc(NC(=O)C2CCCN(c3nnc(N4CCCC4=O)s3)C2)c1` (centres undefined), the inhibition was -7.1% (inactive).

Regarding `COc1cc(OC)c(NC(=O)CN(C)S(=O)(=O)c2ccc(-c3ccc(=O)[nH]n3)s2)cc1Cl`, the inhibition is -0.24% (inactive).

For `Cc1cc(C(=O)CSc2nnc(-c3ccc(OC(F)F)cc3)o2)c(C)n1Cc1cccs1`, the inhibition is -10.5% (inactive).

As for `O=C(/C=C/c1ccc2ccccc2n1)N1CCN(c2ccccc2)CC1`, the inhibition is -3.48% (inactive).

With `CSc1nc(SCC(=O)NCc2ccco2)c2c3c(sc2n1)CN(C)CC3`, the inhibition was 20.1% (inactive).

For the compound `COc1cc(-c2cc(C(=O)OCC(=O)Nc3ccc4c(c3)OCO4)c3ccccc3n2)cc(OC)c1OC`, the inhibition is 4.02% (inactive).

As for `CC(=O)Oc1ccc(C(=O)[C@H]2[C@H]3C(=O)N(c4ccccc4)C(=O)[C@H]3[C@@H]3C=CC=NN32)cc1`, the inhibition is -1.31% (inactive).

`O=C(O)C/C(=C\c1cc(Cl)c2c(c1)OCO2)c1nc2ccccc2s1`: the inhibition was 4.02% (inactive).

Take `N#Cc1c(-c2cccc(F)c2)cc(-c2ccccc2)nc1Br`: the inhibition is 9.78% (inactive).

For the compound `Cc1ccc(C)c(S(=O)(=O)N2CCC(c3nc4c(nnn4Cc4ccc5c(c4)OCCO5)c(=O)[nH]3)CC2)c1`, the inhibition is 7.31% (inactive).

Take `CC1(OC(=O)CCc2ccccc2)C(=O)C=C2C=C(c3ccc(C#N)cc3)N(c3ccccc3)C=C2C1=O` (centres undefined): the inhibition was 1.14% (inactive).

Take `CN(CC(=O)Nc1c(Cl)cccc1Cl)C(=O)c1cccc(-n2cccc2)c1`: the inhibition was 2.1% (inactive).

Turning to `O=C(NCCN1C(=O)S/C(=C\c2ccc(Cl)c(Cl)c2)C1=O)c1ccc2c(c1)C(=O)N(Cc1ccncc1)C2=O`, the inhibition is 6.43% (inactive).

Take `C/C=C\C=C/C(=O)Nc1cccc(C2=NOC3(C2)C[C@@H](C(N)=O)N(C(=O)[C@H]2CCC(=O)N2)C3)c1` (some centres undefined): the inhibition was -14.3% (inactive).

Turning to `CC1CCCCC12NC(=O)N(CC(=O)c1ccc[nH]1)C2=O` (centres undefined), the inhibition was -2.48% (inactive).

`COc1ccc(C(=O)N/C(=C/c2cccc3ccccc23)C(=O)NCCc2c[nH]c3ccccc23)cc1OC`: the inhibition was -0.16% (inactive).

`COc1ccc(/C=C2\SC(=S)N(NC(=O)c3csc4c3CCCC4)C2=O)cc1`: the inhibition is -8.8% (inactive).

Consider `COc1cccc2c1NC(C(=O)O)C1CC=CC21` (centres undefined), for which the inhibition was 8.1% (inactive).

With `N#Cc1ccc(C23CC4(C2)[C@H](CN(P(=O)(c2ccccc2)c2ccccc2)[C@@H]4c2ccccc2)C3c2ccc(Cl)nc2)cc1` (some centres undefined), the inhibition is 8.04% (inactive).

On to `O=C(COC(=O)C1c2ccccc2Oc2ccccc21)Nc1ccc2c(c1)OCO2`, for which the inhibition is -1.06% (inactive).

Regarding `O=c1nc2s/c(=C\c3ccco3)c(=O)n2nc1Cc1ccc(F)cc1`, the inhibition was 14.3% (inactive).

For the compound `C=CCn1c(C)cc(C2=NNC(=Nc3ccc(C)cc3)SC2)c1C`, the inhibition was -4.54% (inactive).

As for `COc1ccc(C(=O)[C@H]2[C@H]3C(=O)N(c4ccc(C)cc4)C(=O)[C@H]3C3C=CC=NN32)cc1` (some centres undefined), the inhibition was 2.52% (inactive).

Consider `Cc1nc2nc(SCC(=O)NCCCN3CCCCCC3)nn2c(C)c1Cc1ccccc1`, for which the inhibition was 13.3% (inactive).

For `CC(C)[C@H](NS(=O)(=O)c1ccccc1)C(=O)OCC(=O)N1N=C(c2ccc(Cl)cc2)CC1c1ccco1` (some centres undefined), the inhibition was -2.37% (inactive).

`CCCCn1c(SCC(=O)Nc2cc(C)on2)nc2ccccc2c1=O`: the inhibition is 54.9% (active).

As for `Cc1cccc(N2CC(C(=O)Nc3nnc(SCC(=O)N4CCOCC4)s3)CC2=O)c1` (centres undefined), the inhibition was 11.4% (inactive).

Regarding `O=C(Nc1ccc(N2CCCC2)c(Cl)c1)c1cccc(-c2cc3ccccc3oc2=O)c1`, the inhibition is -5.08% (inactive).

For the compound `CCOc1cc(/C=C2\C(=O)N(c3nc(-c4ccc(Br)cc4)cs3)N=C2c2ccccc2)ccc1O`, the inhibition was 58.1% (active).

Take `O=C(CN(c1ccc(Cl)c(C(F)(F)F)c1)S(=O)(=O)c1ccccc1)N/N=C/c1cccc2c1OCCO2`: the inhibition was -4.47% (inactive).

`COc1ccc(C(=S)N2CCOCC2)cc1OC(=O)c1cc([N+](=O)[O-])c(C)c([N+](=O)[O-])c1`: the inhibition was 3.86% (inactive).

As for `O=C(N/N=C/c1ccc([N+](=O)[O-])o1)c1cn(-c2ccccc2)nc1-c1ccc(Cl)cc1`, the inhibition is -1.11% (inactive).

`CC1Cc2ccccc2N1Cc1cc(=O)n2ccsc2n1` (centres undefined): the inhibition is 3.14% (inactive).

For `C/C=C\C=C/C(=O)Nc1cccc(C2=NOC3(C2)C[C@@H](C(N)=O)N(C(=O)/C=C/CC)C3)c1` (some centres undefined), the inhibition is 5.44% (inactive).

With `CC1=CC(=O)c2c(O)ccc(O)c2C1=O`, the inhibition was 35% (inactive).

For the compound `CN(Cc1ccccc1)C(=O)C1CCN(S(=O)(=O)c2ccc3nc4c(c(C(=O)O)c3c2)CCCC4)CC1`, the inhibition is 3.04% (inactive).

Regarding `COc1cc(C(=O)NCC(=O)OCC(=O)c2cccc3ccccc23)cc(OC)c1OC`, the inhibition was -3.85% (inactive).

Turning to `NC(=O)c1ccsc1NC(=O)COC(=O)/C=C/c1ccc([N+](=O)[O-])cc1`, the inhibition is 7.73% (inactive).

In the case of `c1ccc(-c2cc(-c3nn4c(-c5ccco5)nnc4s3)c3ccccc3n2)cc1`, the inhibition is 16.7% (inactive).

As for `COC(=O)c1ccc(Oc2coc3cc(OCc4cnn(-c5ccccc5)c4)ccc3c2=O)cc1`, the inhibition is -4.6% (inactive).

With `CC(=O)NS(=O)(=O)c1ccc(NC(=O)c2cc(-c3ccc(C)c(C)c3)nc3ccccc23)cc1`, the inhibition was 5.8% (inactive).

On to `C=CCn1c(C)cc(C(=O)COC(=O)c2ccc3c(c2)NC(=O)CS3)c1C`, for which the inhibition is -0.86% (inactive).

On to `O=C(NNC(=O)c1cccc(-n2cccc2)c1)c1ccc(F)cc1`, for which the inhibition was 9.23% (inactive).

As for `CC(C)Cn1c(-c2ccccc2)nc(=S)c2c1CCCC2`, the inhibition was 2.05% (inactive).

Consider `COc1ccccc1NS(=O)(=O)c1cc(NC(=O)Nc2ccc(Cl)cc2Cl)ccc1N1CCCCC1`, for which the inhibition is -5.21% (inactive).

On to `COc1ccc(CC(=O)Nc2ccc(-c3nnc(-c4ccccc4)o3)cc2)cc1OC`, for which the inhibition is 56.3% (active).

For `O=C1CC(c2ccco2)Cc2nc(N3CCc4ccccc4C3)ncc21` (centres undefined), the inhibition was 0.9% (inactive).

As for `O=C(Cn1cnc2sc(-c3ccccc3)cc2c1=O)NCc1ccco1`, the inhibition was 3.55% (inactive).

As a reminder, the inhibition is the change of the read-out against control, counted positive when it falls.
